Measured values as given in ChEMBL document CHEMBL3352463, “Brain-penetrant, orally bioavailable microtubule-stabilizing small molecules are potential candidate therapeutics for Alzheimer's disease and related tauopathies” (J Med Chem, 2014).
Calls of active or inactive are those of the source. No cut-off for these calls is given here.

Assays:
[1] = test system: QBI293; assay: Induction of microtubule stabilization in human QBI293 cells assessed as increase in acetylated alpha-tubulin at 1 uM after 4 hrs by ELISA relative to vehicle treated control; format: cell-based
How it was run: (§1)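 QBI293 cells exposed to compound at 1 μM. Acetylated α-tubulin expressed as fold-change over vehicle-treated cells and over cells given 0.1 μM cevipabulin as positive control. Significance by two-tailed t-test.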

[2] = Ratio of drug level in brain to plasma in CD1 mouse at 5 mg/kg, ip after 1 hr by LC-MS/MS system
[3] = Drug level in CD1 mouse plasma at 5 mg/kg, ip after 1 hr by LC-MS/MS system; format: ADME, organism-based; parameters: dose 5 mg/kg, route intraperitoneal
How it was run: (§2)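 2-month-old CD1 mice (about 20 g) given 5 mg/kg ip; brain and plasma sampled at 1 h. Hemispheres sonicated in 10 mM ammonium acetate pH 5.7 (1:2 w/v); plasma from EDTA blood spun 4500g, 10 min, 4 °C. Acetonitrile extraction, then UPLC-MS/MS in positive ESI MRM mode. Quantified against spiked standard curves at 0.005–5 μM in matching matrix.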

[4] = Drug level in CD1 mouse brain at 5 mg/kg, ip after 1 hr by LC-MS/MS system; format: ADME, organism-based; parameters: dose 5 mg/kg, route intraperitoneal; settings: read-out: Drug uptake; how it was run: as §2
[5] = test system: QBI293; assay: Induction of microtubule stabilization in human QBI293 cells assessed as increase in acetylated alpha-tubulin at 1 uM after 4 hrs by ELISA relative to 0.1 uM treated triazolopyrimidines cevipabulin; format: cell-based; how it was run: as §1
[6] = target: ATP-dependent translocase ABCB1 (Homo sapiens, UniProt P08183); assay: Inhibition of human P-glycoprotein expressed in NCI/ADR-RES cells assessed as reduction of calcein-AM transport after 20 mins by fluorescence assay; format: cell-based
Sequence of ATP-dependent translocase ABCB1 (P08183 whole entry): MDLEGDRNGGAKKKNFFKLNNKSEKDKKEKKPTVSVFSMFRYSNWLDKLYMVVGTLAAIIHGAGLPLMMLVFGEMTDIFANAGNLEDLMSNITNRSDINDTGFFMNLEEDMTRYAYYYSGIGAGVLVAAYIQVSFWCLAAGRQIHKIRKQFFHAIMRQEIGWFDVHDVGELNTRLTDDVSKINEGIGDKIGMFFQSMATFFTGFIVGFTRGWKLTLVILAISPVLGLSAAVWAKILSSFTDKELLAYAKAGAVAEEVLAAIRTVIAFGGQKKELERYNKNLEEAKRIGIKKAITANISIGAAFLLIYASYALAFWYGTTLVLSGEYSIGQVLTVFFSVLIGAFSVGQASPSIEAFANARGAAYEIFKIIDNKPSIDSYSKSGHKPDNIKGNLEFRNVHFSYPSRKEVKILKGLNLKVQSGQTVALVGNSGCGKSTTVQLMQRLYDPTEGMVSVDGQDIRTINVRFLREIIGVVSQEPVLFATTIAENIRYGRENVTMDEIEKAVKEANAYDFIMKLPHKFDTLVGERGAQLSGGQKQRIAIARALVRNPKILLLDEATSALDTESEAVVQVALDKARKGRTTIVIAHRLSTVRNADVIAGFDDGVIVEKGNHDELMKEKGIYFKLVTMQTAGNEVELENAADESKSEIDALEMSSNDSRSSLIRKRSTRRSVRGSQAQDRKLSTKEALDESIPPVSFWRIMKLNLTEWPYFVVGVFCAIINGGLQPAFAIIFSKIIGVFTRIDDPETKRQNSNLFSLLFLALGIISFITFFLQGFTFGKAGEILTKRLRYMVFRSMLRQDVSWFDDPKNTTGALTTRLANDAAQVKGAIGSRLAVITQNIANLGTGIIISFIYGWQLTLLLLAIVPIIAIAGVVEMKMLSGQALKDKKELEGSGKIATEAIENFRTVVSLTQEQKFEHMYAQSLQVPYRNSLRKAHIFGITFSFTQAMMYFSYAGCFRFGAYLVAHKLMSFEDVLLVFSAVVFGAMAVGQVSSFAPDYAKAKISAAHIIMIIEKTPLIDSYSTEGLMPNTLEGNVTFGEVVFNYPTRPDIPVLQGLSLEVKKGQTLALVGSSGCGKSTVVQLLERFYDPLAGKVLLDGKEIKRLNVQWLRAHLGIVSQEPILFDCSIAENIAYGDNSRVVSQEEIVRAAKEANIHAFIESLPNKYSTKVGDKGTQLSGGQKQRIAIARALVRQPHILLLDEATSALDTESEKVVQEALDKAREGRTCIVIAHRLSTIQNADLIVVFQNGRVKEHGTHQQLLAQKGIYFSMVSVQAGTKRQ

[7] = Ratio of AUC for drug level in brain to plasma in CD1 mouse at 5 mg/kg, ip after 1 hr by LC-MS/MS system; format: ADME, organism-based; parameters: dose 5 mg/kg, route intraperitoneal; settings: brain and plasma, read-out: Ratio AUC
How it was run: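 2-month-old CD1 mice given 5 mg/kg ip; brain hemispheres (homogenized 1:2 w/v in 10 mM ammonium acetate pH 5.7) and EDTA plasma collected over a 16 h time course. Acetonitrile-precipitated supernatants quantified by LC-MS/MS (MRM, positive ESI) with spiked standard curves 0.005–5 μM.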

[8] = Ratio of AUC for free drug level in brain to plasma in CD1 mouse at 5 mg/kg, ip after 1 hr by LC-MS/MS system; format: ADME, organism-based; parameters: dose 5 mg/kg, route intraperitoneal; settings: brain and plasma
[9] = test system: Mus musculus; assay: Induction of microtubule stabilization in wild type mouse assessed as increase in acetylated alpha-tubulin level in brain at 1 mg/kg, ip after 4 to 6 days; format: functional, organism-based; parameters: dose 1 mg/kg
How it was run: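 Wild-type mice (n = 3 per group) dosed 1 mg/kg ip once daily for 4 or 6 days; acetylated α-tubulin measured in brain homogenates, expressed relative to controls; significance by ANOVA with Dunnett's multiple comparison test.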

[10] = Elimination half life in CD1 mouse plasma at 5 mg/kg, ip after 1 hr by LC-MS/MS system; format: ADME, organism-based; parameters: dose 5 mg/kg, route intraperitoneal; settings: read-out: beta t1/2 (converted)
How it was run: (§3)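 Female? no—2-month-old CD1 mice (20 g average) given 5 mg/kg ip; plasma (EDTA blood, centrifuged 4500g, 10 min, 4 °C) and brain hemispheres (homogenized in 10 mM ammonium acetate pH 5.7) sampled over 16 h. Acetonitrile extraction, LC-MS/MS by MRM against spiked standard curves (0.005–5 μM). Half-life from elimination rate constant, slope of ln concentration vs time at 4, 8 and 16 h.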

[11] = Elimination half life in CD1 mouse brain at 5 mg/kg, ip after 1 hr by LC-MS/MS system; format: ADME, organism-based; parameters: dose 5 mg/kg, route intraperitoneal; settings: read-out: beta t1/2 (converted); how it was run: as §3
[12] = test system: QBI293; assay: Induction of microtubule stabilization in human QBI293 cells assessed as increase in acetylated alpha-tubulin at 0.1 uM after 4 hrs by ELISA relative to vehicle treated control; format: cell-based
[13] = test system: QBI293; assay: Induction of microtubule stabilization in human QBI293 cells assessed as increase in acetylated alpha-tubulin at 100 nM after 4 hrs by immunofluorescence assay relative to control; format: cell-based
How it was run: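 QBI293 cells incubated 4 h with test compound (100 nM), colchicine (1 μM) or no compound; acetylated α-tubulin visualized by immunofluorescence to assess microtubule number/organization.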

[14] = Ratio of drug level in brain to plasma in CD1 mouse at 5 mg/kg, ip after 1 hr by LC-MS/MS system; format: ADME, organism-based; parameters: dose 5 mg/kg, route intraperitoneal; settings: brain and plasma, read-out: BPR
How it was run: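 CD1 mice (2 months, about 20 g) dosed 5 mg/kg ip; brain and plasma taken at 1 h. Each extracted with acetonitrile and measured by LC-MS/MS MRM against matrix standard curves (0.005–5 μM). Value is the brain concentration divided by the plasma concentration.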

| SMILES | fold change (FC) [1] | BPR [2] | concentration at 1 h [3] | concentration at 1 h [4] | fold change (FC) [5] | also measured |
| --- | --- | --- | --- | --- | --- | --- |
| C[C@H](Nc1c(-c2c(F)cc(OCCCNCC(F)(F)F)cc2F)c(Cl)nc2ncnn12)C(F)(F)F | 2.1 | 1.5 | 160 nM | 230 nM | 0.6 |  |
| C[C@H](Nc1nc(-c2cnccn2)nc(Cl)c1-c1c(F)cc(F)cc1F)C(F)(F)F | 2.7 |  | 5000 nM | 2900 nM | 0.9 | inhibition (INH) [6]: Not Active; Kp at 1 h [7]: 0.72; Kp uu at 1 h [8]: 1.7; Activity [9]: Active; half-life [10]: 15 h; half-life [11]: 15 h |
| C[C@H](Nc1c(-c2c(F)cc(OCCCN(C)C)cc2F)c(Cl)nc2ncnn12)C(F)(F)F | 9.1 |  | 4900 nM | 1300 nM | 1.3 | inhibition (INH) [6]: Not Active; Kp at 1 h [7]: 0.37; fold change (FC) [12]: 2; Kp uu at 1 h [8]: 0.09; Activity [9]: Active |
| CC(C)Nc1nc2nccnc2c(Cl)c1-c1c(F)cc(F)cc1F | 1 |  |  |  |  |  |
| CC(=O)NCCCOc1cc(F)c(-c2c(Cl)nc3ncnn3c2N[C@@H](C)C(F)(F)F)c(F)c1 | 4.5 |  |  |  | 1.5 |  |
| C[C@H](Nc1c(-c2c(F)cc(OCCCF)cc2F)c(Cl)nc2ncnn12)C(F)(F)F | 1.4 |  |  |  |  |  |
| NS(=O)(=O)c1ccc(NC(NC(=O)c2ccc(Br)cc2)C(Cl)(Cl)Cl)cc1 (configuration not stated) | 1 |  |  |  |  |  |
| C[C@H](Nc1nc(-c2ccccn2)nc(Cl)c1-c1c(F)cc(F)cc1F)C(F)(F)F | 4.2 |  | 4300 nM | 1500 nM | 0.9 |  |
| C[C@H](Nc1c(-c2c(F)cc(OCCCCl)cc2F)c(Cl)nc2ncnn12)C(F)(F)F | 1.2 | 0.88 | 178 nM | 160 nM |  |  |
| COc1ccccc1N1CCN(C(=O)c2cc(=O)c3cc(C)cc(C)c3o2)CC1 | 0.9 |  |  |  |  |  |
| C[C@H](Nc1c(-c2c(F)cc(F)cc2F)c(Cl)nc2ncnn12)C(F)(F)F | 1.3 | 0.8 | 2800 nM | 2400 nM | 0.4 |  |
| C[C@H](Nc1nc(-c2cnccn2)nc(Cl)c1-c1c(F)cc(OCCCN(C)C)cc1F)C(F)(F)F | 4.1 | 0.35 | 2500 nM | 860 nM | 0.5 |  |
| CN(C)CCCOc1cc(F)c(-c2c(Cl)nc(-c3ccccn3)nc2NCC(F)(F)F)c(F)c1 | 0.9 |  |  |  |  |  |
| COc1ccc(CCN(C)CCCC(C#N)(c2ccc(OC)c(OC)c2)C(C)C)cc1OC (configuration not stated) |  |  |  |  |  | inhibition (INH) [6]: Active |
| CC(C)c1cccc(C(C)C)c1N1C(=O)c2ccc(O)cc2C1=O | 1 |  |  |  |  |  |
| C[C@H](Nc1c(-c2c(F)cc(OCCCNc3ccccc3)cc2F)c(Cl)nc2ncnn12)C(F)(F)F | 1 | 1.6 | 75 nM | 120 nM |  |  |
| Fc1cc(F)c(-c2c(Cl)nc(-c3ccccn3)nc2NCC(F)(F)F)c(F)c1 | 1.6 |  |  |  |  |  |
| C[C@H](Nc1c(-c2c(F)cc(OCCCN)cc2F)c(Cl)nc2ncnn12)C(F)(F)F | 26.5 | 0.03 | 1300 nM | 40 nM | 3.4 | fold change (FC) [12]: 4.2 |
| Cc1nnc(Cl)c(-c2c(F)cc(F)cc2F)c1-c1ccc(Cl)s1 | 1.3 |  |  |  |  |  |
| CNCCCOc1cc(F)c(-c2c(Cl)nc3ncnn3c2N[C@@H](C)C(F)(F)F)c(F)c1 [CEVIPABULIN] |  | 0.037 | 2500 nM | 92 nM |  | inhibition (INH) [6]: Not Active; Activity [13]: Active |
| C[C@H](Nc1c(-c2c(F)cc(OCCCN3CCOCC3)cc2F)c(Cl)nc2ncnn12)C(F)(F)F | 4.1 | 0.49 | 1200 nM | 600 nM | 1.2 |  |
| Fc1cc(F)c(-c2c(Cl)nc(-c3cnccn3)nc2NCC(F)(F)F)c(F)c1 | 1.5 |  |  |  |  |  |
| C[C@H](Nc1c(-c2c(F)cc(OCCCNC(=O)C(C)(C)C)cc2F)c(Cl)nc2ncnn12)C(F)(F)F | 2.4 |  | 1500 nM | 170 nM | 0.7 | Kp at 1 h [14]: 0.12 |
| Cc1nnc(Cl)c(-c2c(F)cc(F)cc2F)c1-c1ccc(Cl)cc1 | 1.5 |  |  |  |  |  |
| C[C@H](Nc1c(-c2c(F)cc(OCCCO)cc2F)c(Cl)nc2ncnn12)C(F)(F)F | 10.1 | 2.8 | 29 nM | 78 nM | 1.2 |  |
| CC(C)Nc1c(-c2c(F)cc(F)cc2F)c(Cl)nc2nccnc12 | 1 |  |  |  |  |  |
| CC(=O)N(C)CCCOc1cc(F)c(-c2c(Cl)nc3ncnn3c2N[C@@H](C)C(F)(F)F)c(F)c1 | 1.3 | 0.15 | 200 nM | 20 nM |  |  |
| C/C1=C/C[C@@H](/C(C)=C/c2csc(C)n2)OC(=O)C[C@H](O)C(C)(C)C(=O)[C@H](C)[C@@H](O)[C@@H](C)CCC1 [EPOTHILONE D] |  |  |  |  |  | inhibition (INH) [6]: Active; Activity [13]: Active |
